Measurements: ChEMBL document CHEMBL1764975, “A new DNA gyrase inhibitor subclass of the cyclothialidine family based on a bicyclic dilactam-lactone scaffold. Synthesis and antibacterial properties” (J Med Chem, 2011)
Converted amounts (≈) assume the structure as drawn.

Columns and labels:
[1] = test system: Escherichia coli; experiment: Inhibition of Escherichia coli DNA gyrase A2B2 complex after 30 mins by supercoiling assay
[2] = test system: Staphylococcus aureus; experiment: (§1) Antimicrobial activity against Staphylococcus aureus Smith after 18 hrs by agar dilution method; type: functional
How it was run: (§2)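 Agar dilution on Mueller-Hinton medium, inoculum 10⁴ CFU/spot; MIC is the minimum inhibitory concentration against the named strain.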

[3] = test system: Staphylococcus aureus; experiment: Antimicrobial activity against Staphylococcus aureus Smith infected in iv dosed septicaemia Swiss albino mouse model after 4 days; type: functional; settings: 96 h
How it was run: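 Septicaemia model in mice infected with S. aureus Smith, compound given iv. In experiments with 0-1 survivors among 5-10 control mice, ED₅₀ (mg/kg) taken as lowest dose giving 3-5 survivors out of 5 infected mice.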

[4] = test system: Escherichia coli; experiment: Antimicrobial activity against Escherichia coli 25922 after 18 hrs by agar dilution method; type: functional; settings: Escherichia coli, 25922, 18 h; how it was run: as §2
[5] = test system: Stenotrophomonas maltophilia; experiment: Antimicrobial activity against Xanthomonas maltophilia IAC 739 after 18 hrs by agar dilution method; type: functional; settings: IAC 739, 18 h; how it was run: as §2
[6] = test system: Staphylococcus aureus; experiment: Antimicrobial activity against Staphylococcus aureus ATCC 25923 after 18 hrs by agar dilution method; type: functional; settings: ATCC 25923, 18 h; how it was run: as §2
[7] = test system: Staphylococcus aureus; experiment: as §1; type: functional; how it was run: as §2; remark: listed apart in the source
[8] = test system: Staphylococcus epidermidis; experiment: Antimicrobial activity against Staphylococcus epidermidis 16/2 after 18 hrs by agar dilution method; type: functional; settings: 16/2, 18 h; how it was run: as §2
[9] = test system: Enterococcus faecalis; experiment: Antimicrobial activity against Enterococcus faecalis 6 after 18 hrs by agar dilution method; settings: Enterococcus faecalis, 6, 18 h
[10] = Octanol-water partition coefficient, log D of the compound at pH 7.4 by shake-flask method; type: physicochemical
How it was run: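 Octanol/water partition measured by shake-flask at pH 7.4.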

[11] = test system: Streptococcus pyogenes; experiment: Antimicrobial activity against Streptococcus pyogenes b15 after 18 hrs by agar dilution method; type: functional; settings: b15, 18 h; how it was run: as §2
[12] = test system: Staphylococcus aureus; experiment: Plasma shift, ratio of MIC for Staphylococcus aureus Smith in presence of mouse plasma to MIC for Staphylococcus aureus Smith in absence of mouse plasma; type: functional
How it was run: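 Agar dilution MICs against S. aureus Smith were run on BHI agar mixed 1:1 with mouse plasma and on plain BHI agar. The plasma shift is the MIC with plasma divided by the MIC on BHI agar alone.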

[13] = test system: Staphylococcus aureus; experiment: Antimicrobial activity against multidrug-resistant Staphylococcus aureus after 18 hrs by agar dilution method; type: functional
How it was run: (§3)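 Agar dilution on Mueller-Hinton agar, inoculum 10⁴ CFU/spot, against panels of multiresistant clinical strains (S. aureus 11, E. faecalis 16, E. faecium 23). MIC_50/90 in μg/mL taken as the minimum concentration inhibiting at least 50% or 90% of the strains tested.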

[14] = test system: Enterococcus faecalis; experiment: Antimicrobial activity against multidrug-resistant Enterococcus faecalis after 18 hrs by agar dilution method; type: functional; how it was run: as §3
[15] = test system: Enterococcus faecium; experiment: Antimicrobial activity against multidrug-resistant Enterococcus faecium after 18 hrs by agar dilution method; type: functional; how it was run: as §3
[16] = test system: Streptococcus pneumoniae; experiment: Antimicrobial activity against multidrug-resistant Streptococcus pneumoniae after 18 hrs by agar dilution method; type: functional
How it was run: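 Agar dilution on IsoSensitest agar supplemented with sheep blood (5% v/v), inoculum 10⁴ CFU/spot, against 21 multiresistant S. pneumoniae strains. MIC_50/90 in μg/mL taken as the minimum concentration inhibiting at least 50% or 90% of the strains.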

[17] = test system: Haemophilus influenzae; experiment: Antimicrobial activity against multidrug-resistant Haemophilus influenzae after 18 hrs by agar dilution method; type: functional
How it was run: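 Agar dilution on Haemophilus test medium, inoculum 10⁵ CFU/spot, against 21 multiresistant H. influenzae strains. MIC_50/90 in μg/mL taken as the minimum concentration inhibiting at least 50% or 90% of the strains.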

[18] = test system: Moraxella catarrhalis; experiment: Antimicrobial activity against multidrug-resistant Moraxella catarrhalis after 18 hrs by agar dilution method; type: functional
How it was run: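 Agar dilution on Mueller-Hinton agar supplemented with sheep blood (5% v/v), inoculum 10⁵ CFU/spot, against 20 multiresistant M. catarrhalis strains. MIC_50/90 in μg/mL taken as the minimum concentration inhibiting at least 50% or 90% of the strains.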

MNEC [1] | MIC [2] | MIC [4] | MIC [5] | MIC [6] | MIC [7] | MIC [8] | MIC [9] | logD [10] | MIC [11] | Compound | ED50 [3] | Ratio [12] | also measured
0.001 µg/mL | 0.5 µg/mL (≈ 1.07 µM) | > 64 µg/mL | 4 µg/mL (≈ 8.57 µM) | 1 µg/mL (≈ 2.14 µM) | 0.5 µg/mL (≈ 1.07 µM) | < 0.12 µg/mL | 0.5 µg/mL (≈ 1.07 µM) | 2.32 | – | COc1cc(O)c2c(c1C)C(=O)OCC(=O)NCC(=S)N[C@H](c1nc(C)no1)CSC2 | 25 mg/kg | – | –
0.01 µg/mL | 0.25 µg/mL (≈ 0.574 µM) | > 64 µg/mL | 4 µg/mL (≈ 9.18 µM) | 0.5 µg/mL (≈ 1.15 µM) | 0.25 µg/mL (≈ 0.574 µM) | 0.12 µg/mL (≈ 0.276 µM) | 0.5 µg/mL (≈ 1.15 µM) | 1.99 | 1 µg/mL (≈ 2.3 µM) | COc1cc(O)c2c(c1C)C(=O)OCCCCC(=O)N[C@H](c1nc(C)no1)CSC2 | > 25 mg/kg | 2 | –
0.01 µg/mL | 8 µg/mL (≈ 17.8 µM) | > 64 µg/mL | > 64 µg/mL | 32 µg/mL (≈ 71 µM) | 8 µg/mL (≈ 17.8 µM) | 1 µg/mL (≈ 2.22 µM) | 8 µg/mL (≈ 17.8 µM) | 1.05 | 2 µg/mL (≈ 4.44 µM) | COc1cc(O)c2c(c1C)C(=O)OCC(=O)NCC(=O)N[C@H](c1nc(C)no1)CSC2 | > 25 mg/kg | – | –

The remaining lines, values behind:

Compound | MNEC [1] | MIC [2] | MIC [4] | MIC [5] | MIC [6] | MIC [7] | MIC [8] | MIC [9] | logD [10] | MIC [11] | ED50 [3] | Ratio [12] | also measured
COc1cc(O)c2c(c1Br)C(=O)OCCCCC(=S)N[C@H](c1nc(C)no1)CSC2 | 0.005 µg/mL | 0.12 µg/mL (≈ 0.232 µM) | > 64 µg/mL | 1 µg/mL (≈ 1.94 µM) | < 0.12 µg/mL | < 0.12 µg/mL | < 0.12 µg/mL | 0.12 µg/mL (≈ 0.232 µM) | 3.23 | 0.12 µg/mL (≈ 0.232 µM) | > 25 mg/kg | 8 | –
COc1cc(O)c2c(c1C)C(=O)O[C@H](CO)CCC/C(S)=N/[C@H](c1nc(C)no1)CSC2 | 0.005 µg/mL | 0.5 µg/mL (≈ 1.04 µM) | – | – | – | – | – | – | – | – | 12.5 mg/kg | – | MIC50 [13]: 1 µg/mL (≈ 2.08 µM); MIC90 [13]: 1 µg/mL (≈ 2.08 µM); MIC50 [14]: 1 µg/mL (≈ 2.08 µM); MIC90 [14]: 1 µg/mL (≈ 2.08 µM); MIC50 [15]: 1 µg/mL (≈ 2.08 µM); MIC90 [15]: 2 µg/mL (≈ 4.15 µM); MIC50 [16]: 2 µg/mL (≈ 4.15 µM); MIC90 [16]: 4 µg/mL (≈ 8.31 µM); MIC50 [17]: 8 µg/mL (≈ 16.6 µM); MIC90 [17]: 8 µg/mL (≈ 16.6 µM); MIC50 [18]: 2 µg/mL (≈ 4.15 µM); MIC90 [18]: 2 µg/mL (≈ 4.15 µM)
COc1cc(O)c2c(c1Br)C(=O)OCCCCC(=O)N[C@H](c1nc(C)no1)CSC2 | 0.005 µg/mL | 0.12 µg/mL (≈ 0.24 µM) | 64 µg/mL (≈ 128 µM) | 2 µg/mL (≈ 4 µM) | < 0.12 µg/mL | < 0.12 µg/mL | < 0.12 µg/mL | 0.12 µg/mL (≈ 0.24 µM) | 2.18 | < 0.12 µg/mL | 25 mg/kg | 4 | –
COc1cc(O)c2c(c1Cl)C(=O)OCCCCC(=S)N[C@H](c1nc(CN)no1)CSC2.Cl | 0.002 µg/mL | 0.12 µg/mL | 64 µg/mL | 4 µg/mL | 0.5 µg/mL | 0.12 µg/mL | < 0.12 µg/mL | < 0.12 µg/mL | 1.89 | 0.25 µg/mL | 6 mg/kg | – | –
